Calls of active or inactive are those of the source. The rule behind the calls is not given here.
Legend:
Nucleic Acid [1] = assay: Binding affinity to calf thymus DNA increase in DNA viscosity at 12 to 60 uM by viscosimetric titration assay; type: nucleic-acid assay; settings: Bos taurus
In short: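 Relative viscosity of ctDNA (3.11 × 10^-8 M) with compound at 12–60 × 10^-6 M was measured by automated microviscometry in a 1.6 mm capillary at 25 °C, in 10 mM Tris, pH 7.4. Solution density was also measured.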

[2] = molecular target: T1, DNA topoisomerase 1 (Homo sapiens) (UniProt P11387); assay: Inhibition of human topoisomerase 1 assessed as reduction in pBR322 DNA relaxation of relaxation at 5 uM by DNA unwinding assay
T1 sequence (whole entry): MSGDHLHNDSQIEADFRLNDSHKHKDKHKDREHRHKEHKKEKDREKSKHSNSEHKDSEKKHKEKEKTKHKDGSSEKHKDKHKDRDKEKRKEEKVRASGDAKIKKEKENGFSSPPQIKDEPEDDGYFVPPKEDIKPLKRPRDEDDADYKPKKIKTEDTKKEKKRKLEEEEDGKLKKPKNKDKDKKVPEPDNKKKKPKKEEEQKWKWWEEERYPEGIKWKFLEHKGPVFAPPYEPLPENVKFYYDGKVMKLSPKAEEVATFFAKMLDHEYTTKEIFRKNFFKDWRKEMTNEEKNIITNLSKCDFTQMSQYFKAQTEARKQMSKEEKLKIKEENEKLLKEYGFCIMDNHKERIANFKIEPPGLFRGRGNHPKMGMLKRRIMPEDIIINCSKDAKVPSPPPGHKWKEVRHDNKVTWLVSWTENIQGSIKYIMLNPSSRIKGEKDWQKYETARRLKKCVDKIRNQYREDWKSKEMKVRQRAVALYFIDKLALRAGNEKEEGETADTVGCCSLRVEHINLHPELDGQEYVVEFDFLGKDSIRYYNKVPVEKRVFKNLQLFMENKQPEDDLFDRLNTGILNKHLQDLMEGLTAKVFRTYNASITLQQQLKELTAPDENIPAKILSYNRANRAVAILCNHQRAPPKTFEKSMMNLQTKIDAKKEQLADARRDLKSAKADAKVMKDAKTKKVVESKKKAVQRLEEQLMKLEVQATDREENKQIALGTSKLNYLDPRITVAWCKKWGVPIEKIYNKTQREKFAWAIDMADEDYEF

[3] = molecular target: T1, DNA topoisomerase 1 (Homo sapiens); assay: Inhibition of human topoisomerase 1 assessed as reduction in pBR322 DNA relaxation of relaxation at 60 uM by DNA unwinding assay
Nucleic Acid [4] = assay: Binding affinity to calf thymus DNA by spectrofluorimetric titration assay; type: nucleic-acid assay; settings: Bos taurus
In short: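 Fluorescence titration at 25 °C in 0.01 M Tris, pH 7.4. Compound (9.58 × 10^-6 M) was titrated with ctDNA from 0 to 2.57 × 10^-4 M bp, excited at 384 nm, and emission recorded from 400 to 600 nm. K and n were obtained from McGhee–von Hippel fits of Scatchard data.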

Nucleic Acid [5] = assay: Binding affinity to calf thymus DNA assessed as hypochromacity at 12.8 uM by UV-visible absorption spectroscopy; settings: Bos taurus
Nucleic Acid [6] = assay: Binding affinity to calf thymus DNA assessed as melting temperature at 12.4 uM by thermal denaturation study; type: nucleic-acid assay; settings: Bos taurus
Nucleic Acid [7] = assay: Binding affinity to Escherichia coli pUC19 DNA assessed as reduction in DNA mobility to 5 to 80 uM by EMSA; type: nucleic-acid assay
In short: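 Supercoiled pUC19 plasmid incubated with compound at 5, 20, 40, 60 or 80 µM. Native agarose gel electrophoresis run with no ethidium bromide in the gel; band mobility was then read.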

Nucleic Acid [8] = assay: Binding affinity to calf thymus DNA at 6.5 uM by CD spectroscopy; type: nucleic-acid assay; settings: Bos taurus
In short: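 CD spectra were recorded in 1 mm quartz cuvettes in 0.01 M Tris, pH 7.4, with 6.52 µM compound and ctDNA. Each spectrum is the mean of three scans after buffer background subtraction.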

HL-60 [9] = assay: Induction of caspase-3 activation in human HL60 cells at 5 to 25 uM incubated for 24 to 72 hrs by FACS assay; type: functional, cell-based
In short: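 HL-60 cells (RPMI with 10% heat-inactivated FCS, 37 °C, 5% CO2) were seeded in dishes and treated 24, 48 or 72 h. Cells were fixed and permeabilized 20 min on ice, then stained 30 min at RT with FITC anti-active caspase-3 antibody. Read-out was the percentage of positive cells by flow cytometry. Mean ± SD of at least three independent experiments; ANOVA with Tukey.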

HL-60 [10] = assay: Drug uptake in human HL60 cells with normal morphology at 50 uM incubated for 18 hrs by fluorescence microscopy; type: ADME, cell-based; settings: hl-60, 18 h
In short: (§1)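 HL-60 cells were treated with 50 µM compound for 18 h, washed with PBS, resuspended in HBSS and mounted as native slides. Cells were imaged by inverted fluorescence microscopy at 40×, with excitation 360/40 and emission 470/40. The fluorescence channel was merged with brightfield images.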

HL-60 [11] = assay: Antiproliferative activity against human HL60 cells assessed as cell number at 25 uM incubated for 48 hrs by Coulter counting method; type: functional
In short: (§2)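 HL-60 cells in RPMI with 10% heat-inactivated FCS, antibiotics and amphotericin, 37 °C, 5% CO2, seeded in 60 mm dishes. Compound added at 5, 15 or 25 µM for 24, 48 or 72 h. Absolute cell counts taken by Coulter counter and expressed as percentage of untreated control. Mean ± SD of at least three independent experiments; one-way ANOVA with Tukey test, p < 0.05.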

HL-60 [12] = assay: Drug uptake in human HL60 cells with necrotic morphology at 50 uM incubated for 18 hrs by fluorescence microscopy; type: ADME, cell-based; settings: hl-60, 18 h; in short: as §1
HL-60 [13] = assay: Antiproliferative activity against human HL60 cells assessed as cell number at 5 uM incubated for 48 hrs by Coulter counting method; type: functional; in short: as §2
HL-60 [14] = assay: Antiproliferative activity against human HL60 cells assessed as cell number at 5 uM incubated for 72 hrs by Coulter counting method; type: functional; in short: as §2
HL-60 [15] = assay: Antiproliferative activity against human HL60 cells assessed as cell number at 5 uM incubated for 24 hrs by Coulter counting method; type: functional; in short: as §2
HL-60 [16] = assay: Antiproliferative activity against human HL60 cells assessed as cell number at 15 uM incubated for 24 hrs by Coulter counting method; type: functional; in short: as §2
HL-60 [17] = assay: Induction of apoptosis in human HL60 cells at 5 to 25 uM incubated for 72 hrs by AnnexinV/propidium iodide staining method; type: functional, cell-based
In short: (§3)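 HL-60 cells (1.5 × 10^5) were treated at 5–25 µM for 24, 48 or 72 h and harvested. They were stained with Annexin V-FITC for 10 min in HEPES/CaCl2/NaCl binding buffer, washed, briefly stained with PI (1 mg/mL) and analysed by flow cytometry for apoptosis and necrosis. Mean ± SD, n ≥ 3.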

HL-60 [18] = assay: Antiproliferative activity against human HL60 cells assessed as cell number at 15 uM incubated for 48 hrs by Coulter counting method; type: functional; in short: as §2
HL-60 [19] = assay: Antiproliferative activity against human HL60 cells assessed as cell number at 15 uM incubated for 72 hrs by Coulter counting method; type: functional; in short: as §2
HL-60 [20] = assay: Antiproliferative activity against human HL60 cells assessed as cell number at 25 uM incubated for 24 hrs by Coulter counting method; type: functional; in short: as §2
HL-60 [21] = assay: Induction of caspase-3 activation in human HL60 cells at 25 uM incubated for 72 hrs by FACS assay; type: functional
In short: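 HL-60 cells were treated for 72 h, washed in cold PBS, fixed and permeabilized for 20 min on ice. They were incubated with a FITC anti-active caspase-3 antibody for 30 min at RT and analysed by flow cytometry. Results are the percentage of positively stained cells; mean ± SD, n ≥ 3.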

HL-60 [22] = assay: Induction of necrosis in human HL60 cells at 5 to 25 uM incubated for 48 hrs by AnnexinV/propidium iodide staining method; type: functional, cell-based
In short: (§4)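 HL-60 cells (1.5 × 10^5) were exposed to compound, then stained 10 min with Annexin V-FITC in HEPES/CaCl2/NaCl binding buffer. Cells were washed, briefly stained with propidium iodide and analysed by flow cytometry for apoptotic and necrotic fractions. Mean ± SD of at least three independent experiments.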

HL-60 [23] = assay: Induction of necrosis in human HL60 cells at 5 to 25 uM incubated for 24 hrs by AnnexinV/propidium iodide staining method; type: functional, cell-based; in short: as §4
HL-60 [24] = assay: Induction of apoptosis in human HL60 cells at 5 to 25 uM incubated for 48 hrs by AnnexinV/propidium iodide staining method; type: functional, cell-based; in short: as §3
HL-60 [25] = assay: Antiproliferative activity against human HL60 cells assessed as cell number at 25 uM incubated for 72 hrs by Coulter counting method; type: functional; in short: as §2
HL-60 [26] = assay: Induction of apoptosis in human HL60 cells at 5 to 25 uM incubated for 24 hrs by AnnexinV/propidium iodide staining method; type: functional, cell-based; in short: as §3
HL-60 [27] = assay: Induction of necrosis in human HL60 cells at 5 to 25 uM incubated for 72 hrs by AnnexinV/propidium iodide staining method; type: functional, cell-based; in short: as §4

Row | Compound | Activity (Nucleic Acid [1]) | Activity [2] | Topoisomerase 1 inhibition (active/inactive) [3] | K (Nucleic Acid [4]) [×10⁵ /M] | Activity (Nucleic Acid [5]) [%] | Tm (Nucleic Acid [6]) [°C] | Activity (Nucleic Acid [7]) | Activity (Nucleic Acid [8]) | further results
1 | CCCCNC(=N)Nc1ccc2cc3ccc(NC(=N)NCCCC)cc3nc2c1 | Active | Active | Active | 4.25 | 17 | 86 | Active | Active | –
2 | CCCNC(=N)Nc1ccc2cc3ccc(NC(=N)NCCC)cc3nc2c1 | Active | Active | Active | 5.01 | 32 | 85 | Active | Active | –
3 | CCCCCNC(=N)Nc1ccc2cc3ccc(NC(=N)NCCCCC)cc3nc2c1.Cl.Cl.O | Active | Active | Active | 2.36 | 31 | 88 | inactive | Active | Activity (HL-60 [9]): inactive; Drug uptake (HL-60 [10]): Active; Activity (HL-60 [11]): 67.98%; Drug uptake (HL-60 [12]): Active; Activity (HL-60 [13]): 81.9%; Activity (HL-60 [14]): 83.3%; Activity (HL-60 [15]): 76.19%; Activity (HL-60 [16]): 75.2%; Activity (HL-60 [17]): inactive; Activity (HL-60 [18]): 77.14%; Activity (HL-60 [19]): 54.4%; Activity (HL-60 [20]): 78.32%; Activity (HL-60 [21]): 46.8%; Activity (HL-60 [22]): inactive; Activity (HL-60 [23]): inactive; Activity (HL-60 [24]): inactive; Activity (HL-60 [25]): 48.67%; Activity (HL-60 [26]): inactive; Activity (HL-60 [27]): inactive

— ChEMBL document CHEMBL2169850, “3,6-bis(3-alkylguanidino)acridines as DNA-intercalating antitumor agents” (Eur J Med Chem, 2012)
